# Assay results taken from ChEMBL document CHEMBL4004799, “Octaminomycins A and B, Cyclic Octadepsipeptides Active against Plasmodium falciparum” (J Nat Prod, 2017).
# pIC50: −log10 of the molar value. Active and inactive are the calls of the source. The rule behind the calls is not given here. Where a SMILES comes first, the peptide text is derived from it. Bridges are numbered along the chain shown (N, C = ends). [ ]: non-standard residue; d: D form. The star is where a group is joined. NMeY = CN[C@@H](Cc1ccc(O)cc1)C(=O)O; Propionyl = CCC(=O)*
# Key:
# Plasmodium falciparum [1] = experiment: Antimalarial activity against chloroquine-sensitive Plasmodium falciparum 3D7; assay type: functional
# Procedure, shortened: (§1)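 P. falciparum strains maintained at 37 °C under 5.0% CO2 in human erythrocytes (3% hematocrit), RPMI1640 with 10% human plasma; assay run per an earlier published method; IC50 in μM.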
# Aspergillus fumigatus = experiment: Antimicrobial activity against Aspergillus fumigatus Af293 up to 30 uM after 48 hrs by broth microdilution assay; assay type: functional
# HeLa = experiment: Cytotoxicity against human HeLa cells after 48 hrs by WST-8 assay; assay type: cell-based
# Plasmodium falciparum [2] = experiment: Antimalarial activity against chloroquine-resistant Plasmodium falciparum K1; assay type: functional; procedure, shortened: as §1
# Pyricularia oryzae = experiment: Antimicrobial activity against Pyricularia oryzae kita-1 up to 30 uM after 48 hrs by broth microdilution assay; assay type: functional
# Plasmodium falciparum [3] = experiment: Antimalarial activity against chloroquine-resistant Plasmodium falciparum Dd2; assay type: functional; procedure, shortened: as §1
# HL-60 = experiment: Cytotoxicity against human HL60 cells after 48 hrs by WST-8 assay; assay type: cell-based; settings: HL-60, 48 h
# Procedure, shortened: (§2)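 Cells were seeded in 96-well plates and exposed to compounds for 48 h. HL-60 cells were grown at 37 °C in RPMI-1640 with 10% FBS. tsFT210 cells, a mouse FM3A cdc2 temperature-sensitive mutant, were grown at 32 °C in RPMI-1640 with 5% calf serum. WST-8 was added at 1/10 volume for 1 h, and growth was read as absorbance at 450 nm.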
# Staphylococcus aureus = experiment: Antimicrobial activity against Staphylococcus aureus 209 up to 30 uM after 24 hrs by broth microdilution assay; assay type: functional
# [4] = Cytotoxicity against temperature-sensitive mouse FT210 cells after 48 hrs by WST-8 assay; assay type: cell-based; settings: FT210, 48 h; procedure, shortened: as §2
# Escherichia coli = experiment: Antimicrobial activity against Escherichia coli HO141 up to 30 uM after 24 hrs by broth microdilution assay; assay type: functional
# Candida albicans = experiment: Antimicrobial activity against Candida albicans JCM1542 up to 30 uM after 24 hrs by broth microdilution assay; assay type: functional
# NRK = experiment: Cytotoxicity against rat NRK cells infected with temperature-sensitive mutant of Rous sarcoma virus after 48 hrs by WST-8 assay; assay type: cell-based
# Procedure, shortened: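 Rat kidney cells infected with ts25 (T-class Rous sarcoma virus Prague mutant) grown at permissive 32 °C in MEM + 10% calf serum; […] cells/well seeded, compounds applied 48 h; WST-8 (1/10 volume) added for 1 h, growth read as absorbance at 450 nm.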
SMILES,pIC50 (Plasmodium falciparum [1]),Activity (Aspergillus fumigatus),pIC50 (HeLa),pIC50 (Plasmodium falciparum [2]),Activity (Pyricularia oryzae),pIC50 (Plasmodium falciparum [3]),pIC50 (HL-60),Activity (Staphylococcus aureus),pIC50 [4],Activity (Escherichia coli),Activity (Candida albicans),pIC50 (NRK)
CCC(=O)N[C@@H]1C(=O)N[C@@H](Cc2ccccc2)C(=O)N[C@H](CC(C)C)C(=O)N[C@@H](C(C)C)C(=O)N2CCC[C@H]2C(=O)N[C@@H](CC(C)C)C(=O)N(C)[C@@H](Cc2ccc(O)cc2)C(=O)N2CCC[C@H]2C(=O)O[C@@H]1C (Propionyl-TF[dL]VPL[NMeY]P; ester 1-C),5.82,inactive,< 4.52,5.89,inactive,5.80,< 4.52,inactive,< 4.52,inactive,inactive,< 4.52
CC(=O)N[C@@H]1C(=O)N[C@@H](Cc2ccccc2)C(=O)N[C@H](CC(C)C)C(=O)N[C@@H](C(C)C)C(=O)N2CCC[C@H]2C(=O)N[C@@H](CC(C)C)C(=O)N(C)[C@@H](Cc2ccc(O)cc2)C(=O)N2CCC[C@H]2C(=O)O[C@@H]1C (Ac-TF[dL]VPL[NMeY]P; ester 1-C),5.82,inactive,< 4.52,6.08,inactive,5.96,< 4.52,inactive,< 4.52,inactive,inactive,< 4.52
